Experimental data reported in ChEMBL document CHEMBL1142278, “Efficient inhibition of iron superoxide dismutase and of Trypanosoma cruzi growth by benzo[g]phthalazine derivatives functionalized with one or two imidazole rings” (J Med Chem, 2008).

Legend:
Trypanosoma cruzi [1] = experiment: Antiparasitic activity against Trypanosoma cruzi epimastigotes after 24 hrs; assay type: functional, organism-based
In short: (§1)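 Epimastigotes were cultured with compound at 2.5, 25 and 125 µM, and growth inhibition was read at 24, 48 or 72 h. IC50 was calculated by linear regression from Kc values at those concentrations. Results are the average of three separate determinations.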

Trypanosoma cruzi [2] = experiment: Antiparasitic activity against Trypanosoma cruzi epimastigotes after 48 hrs; assay type: functional, organism-based; in short: as §1
Trypanosoma cruzi [3] = experiment: Antiparasitic activity against Trypanosoma cruzi epimastigotes after 72 hrs; assay type: functional, organism-based; in short: as §1
[4] = Toxicity in african green monkey Vero cells after 72 hrs; assay type: cell-based; settings: African green monkey (Chlorocebus sabaeus)
In short: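 Vero cells were cultured with compound for 72 h. The cytotoxic IC50 was derived by linear regression from Kc values at 2.5, 25 and 125 µM. Results are the average of three separate determinations.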

[5] = target: Superoxide dismutase [Cu-Zn] (Homo sapiens) (UniProt P00441); experiment: inhibition of CuZn-SOD in human erythrocytes at 2.5 uM; assay type: cell-based
[6] = target: Superoxide dismutase [Cu-Zn] (Homo sapiens) (UniProt P00441); experiment: inhibition of CuZn-SOD in human erythrocytes at 25 uM; assay type: cell-based
[7] = target: Superoxide dismutase [Cu-Zn] (Homo sapiens) (UniProt P00441); experiment: inhibition of CuZn-SOD in human erythrocytes at 125 uM; assay type: cell-based
Trypanosoma cruzi [8] = experiment: Antiparasitic activity against Trypanosoma cruzi in Vero cells assessed as reduction of infection rate at 10 uM relative to control; assay type: functional; set-up: scale not given: the % may be the effect or the level left
In short: (§2)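 Vero cells (1 × 10^5) were grown for 2 days, then infected with 1 × 10^6 T. cruzi metacyclic forms, adding compound (10 µM) at the same time. Cultures were followed over days 1–8. Read-outs were % infected cells, mean amastigotes per infected cell, and trypomastigotes in the medium, each compared with an untreated control. Values are means of three separate experiments.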

Trypanosoma cruzi [9] = experiment: Antiparasitic activity against Trypanosoma cruzi in Vero cells assessed as reduction of amastigotes at 10 uM on day 8 relative to control; assay type: functional; set-up: scale not given: the % may be the effect or the level left; in short: as §2
Trypanosoma cruzi [10] = experiment: Antiparasitic activity against Trypanosoma cruzi in Vero cells assessed as reduction of trypomastigotes at 10 uM on day 8 relative to control; assay type: functional; set-up: scale not given: the % may be the effect or the level left; in short: as §2
Trypanosoma cruzi [11] = experiment: Inhibition of Iron superoxide dismutase in Trypanosoma cruzi epimastigotes at 2.5 uM
Trypanosoma cruzi [12] = experiment: Inhibition of Iron superoxide dismutase in Trypanosoma cruzi epimastigotes at 25 uM
Trypanosoma cruzi [13] = experiment: Inhibition of Iron superoxide dismutase in Trypanosoma cruzi epimastigotes at 125 uM

Superoxide dismutase [Cu-Zn] (Homo sapiens), sequence (P00441 whole entry): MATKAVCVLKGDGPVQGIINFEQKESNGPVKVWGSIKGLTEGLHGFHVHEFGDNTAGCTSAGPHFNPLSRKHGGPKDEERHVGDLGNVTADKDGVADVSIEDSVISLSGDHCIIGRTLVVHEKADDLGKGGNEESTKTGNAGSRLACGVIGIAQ

IC50 (Trypanosoma cruzi [1])	IC50 (Trypanosoma cruzi [2])	IC50 (Trypanosoma cruzi [3])	inhibition [5]	inhibition [6]	inhibition [7]	inhibition (Trypanosoma cruzi [11])	inhibition (Trypanosoma cruzi [12])	inhibition (Trypanosoma cruzi [13])	Structure (SMILES)	IC50 at 72 h [4]	Activity (Trypanosoma cruzi [8])	Activity (Trypanosoma cruzi [9])	Activity (Trypanosoma cruzi [10])
53.4 µM	34.8 µM	< 0.2 µM	2%	12%	18%	32%	42%	100%	c1ccc2cc3c(NCCCn4ccnc4)nnc(NCCCn4ccnc4)c3cc2c1	69.3 µM	84%	44%	>50%
51 µM	46.9 µM	13.7 µM	7%	22%	27%	80%	93%	94%	Clc1nnc(NCCCn2ccnc2)c2cc3ccccc3cc12	146 µM	74%		
61.1 µM	35.1 µM	14.2 µM	0%	5%	6%	46%	53%	86%	c1ccc2cc3c(NCCc4c[nH]cn4)nnc(NCCc4c[nH]cn4)c3cc2c1		>50%		
108 µM	34.6 µM	< 0.3 µM	0%	0%	11%	50%	91%	100%	Clc1nnc(NCCc2c[nH]cn2)c2cc3ccccc3cc12	213 µM	81%	55%	>50%
									c1ccc2cc3c(NCCc4cnc[nH]4)nnc(NCCc4cnc[nH]4)c3cc2c1	88.7 µM			

Structure (SMILES)	IC50 (Trypanosoma cruzi [1])	IC50 (Trypanosoma cruzi [2])	IC50 (Trypanosoma cruzi [3])	inhibition [5]	inhibition [6]	inhibition [7]	inhibition (Trypanosoma cruzi [11])	inhibition (Trypanosoma cruzi [12])	inhibition (Trypanosoma cruzi [13])	IC50 at 72 h [4]	Activity (Trypanosoma cruzi [8])	Activity (Trypanosoma cruzi [9])	Activity (Trypanosoma cruzi [10])
O=C(Cn1ccnc1[N+](=O)[O-])NCc1ccccc1 [BENZNIDAZOLE]			15.8 µM										
